Calls of active or inactive are those of the source. The rule behind the calls is not given here.
Tested on: Pseudocercospora fijiensis
Assay: Antifungal activity against Pseudocercospora fijiensis assessed as inhibition of mycelial growth under 12 hr photoperiod measured after 8 days
Type: functional, organism-based
In short: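 Microtiter well assay; inoculum adjusted to 2 × 10⁵ mycelial fragments/mL. Plates kept in an incubation chamber 1 m from white fluorescent tubes on a 12 h photoperiod. Mycelial growth was measured after 8 days, which is the logarithmic growth phase. IC₅₀ values were calculated from growth inhibition, with statistical analysis per Lazzaro et al. Benomyl and propiconazole were tested as reference fungicides.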

SMILES	growth inhibition (GI)
O=C1C(Cl)=Cc2cccc3cccc1c23	Active
O=C1C=C(O)c2cccc3cccc1c23	inactive
O=C1C=Cc2cccc3cccc1c23	Active
O=C1C(Br)=Cc2cccc3cccc1c23	Active
O=C1C=Cc2c(O)ccc3cccc1c23	inactive
COc1ccc2cccc3c2c1C=CC3=O	inactive
COc1ccc2cccc3c2c1C=C([N+](=O)[O-])C3=O	Active
O=C1C(O)=Cc2cccc3cccc1c23	inactive
O=C1C=Cc2ccc(O)c3cccc1c23	inactive
COC1=CC(=O)c2cccc3cccc1c23	inactive
COC1=Cc2cccc3cccc(c23)C1=O	inactive
COc1ccc2c3c(cccc13)C(=O)C=C2	inactive
O=C1C([N+](=O)[O-])=Cc2cccc3cccc1c23	Active

From ChEMBL document CHEMBL3044819, “Structure-activity relationship in the interaction of substituted perinaphthenones with Mycosphaerella fijiensis” (J Agric Food Chem, 2009)
